Measurements reported in ChEMBL document CHEMBL1122281, “Synthesis and antifilarial activity of N-[4-[[4-alkoxy-3-[(dialkylamino)methyl]phenyl]amino]- 2-pyrimidinyl]-N'-phenylguanidines” (J Med Chem, 1983).

How the values were obtained:
[1] = system: Litomosoides carinii; assay: Antifilarial activity against Litomosoides carinii infections in the Jird at dose 3 mg/kg administered orally; format: functional; details: route oral
In short: (§1)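 L. carinii-infected jirds were dosed. Survivors were killed 55–70 days after the first dose, and the pleural and peritoneal cavities were searched for adult worms. Live worms at autopsy were scored as a percentage relative to sham-dosed controls. Adult worm reduction above 60% was the activity criterion.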

[2] = system: Litomosoides carinii; assay: Antifilarial activity against Litomosoides carinii infections in the Jird at dose 25 mg/kg administered orally; format: functional; details: route oral; in short: as §1
[3] = Antifilarial activity against Litomosoides carinii infections in the Jird at dose 100 mg/kg administered subcutaneously; two or more animals died prematurely considered to be drug toxicity.; format: organism-based, Meriones unguiculatus; design: dose 100 mg/kg, route subcutaneous; details: gerbil, in vivo, sc
In short: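 Jirds infected with Litomosoides carinii. Surviving animals killed 55–70 days after first drug dose; pleural and peritoneal cavities searched for adult worms. Live worm count at autopsy scored as percentage relative to sham-dosed controls. Activity criterion: adult worm reduction exceeding 60%.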

[4] = system: Litomosoides carinii; assay: Antifilarial activity against Litomosoides carinii infections in the Jird at dose 100 mg/kg administered subcutaneously; format: functional; details: route subcutaneous; in short: as §1
[5] = system: Litomosoides carinii; assay: Antifilarial activity against Litomosoides carinii infections in the Jird at dose 100 mg/kg administered orally; format: functional; details: route oral; in short: as §1
[6] = system: Litomosoides carinii; assay: Antifilarial activity against Litomosoides carinii infections in the Jird at dose 12 mg/kg administered orally; format: functional; details: route oral; in short: as §1
[7] = system: Litomosoides carinii; assay: Antifilarial activity against Litomosoides carinii infections in the Jird at dose 50 mg/kg administered orally; format: functional; details: route oral; in short: as §1
[8] = system: Litomosoides carinii; assay: Antifilarial activity against Litomosoides carinii infections in the Jird at dose 0.5 mg/kg administered orally; format: functional; details: route oral; in short: as §1
[9] = system: Litomosoides carinii; assay: Antifilarial activity against Litomosoides carinii infections in the Jird at dose 25 mg/kg administered subcutaneously; format: functional; details: route subcutaneous; in short: as §1

Compound	Reduction of live worms [1]	Reduction of live worms [2]	Reduction of live worms [4]	Reduction of live worms [5]	other results
COc1ccc(Nc2cc(C(F)(F)F)nc(/N=C(\N)Nc3ccc(Cl)c(Cl)c3)n2)cc1CN(C)C	100%	100%	100%	100%	Animals dead [3]: > 2
CCN(CC)Cc1cc(Nc2cc(C(F)(F)F)nc(/N=C(\N)Nc3ccc(C(=O)c4ccccc4)cc3)n2)ccc1OC			19%	16%	
CN1CCN(Cc2cc(Nc3cc(C(F)(F)F)nc(/N=C(\N)Nc4ccccc4)n3)ccc2O)CC1				91%	Reduction of live worms [6]: 0%; Reduction of live worms [7]: 78%
CCN(CC)Cc1cc(Nc2cc(C(F)(F)F)nc(/N=C(\N)Nc3ccc(OC)cc3)n2)ccc1OC	0%	100%	100%		
CCN(CC)Cc1cc(Nc2cc(C(F)(F)F)nc(/N=C(\N)Nc3ccc(Cl)c(Cl)c3)n2)ccc1OC(C)C	11%	100%	100%	100%	
CN(C)Cc1cc(Nc2cc(C(F)(F)F)nc(/N=C(\N)Nc3ccc(Cl)c(Cl)c3)n2)ccc1O	90%	100%		100%	Reduction of live worms [8]: 100%
CN(C)Cc1cc(Nc2cc(C(F)(F)F)nc(/N=C(\N)Nc3ccc(C(=O)c4ccccc4)cc3)n2)ccc1O	-22%	32%	100%		
CN1CCN(Cc2cc(Nc3cc(C(F)(F)F)nc(/N=C(\N)Nc4ccc(Oc5ccccc5)cc4)n3)ccc2O)CC1			8%		
CC(C)CNCc1cc(Nc2cc(C(F)(F)F)nc(/N=C(\N)Nc3ccc(Cl)c(Cl)c3)n2)ccc1O	35%	100%		100%	
CCN(CC)Cc1cc(Nc2cc(C(F)(F)F)nc(/N=C(\N)Nc3ccc(C(=O)c4ccccc4)cc3)n2)ccc1OCc1ccccc1			0%	27%	
CCN(CC)Cc1cc(Nc2cc(C(F)(F)F)nc(/N=C(\N)Nc3ccc(Cl)c(Cl)c3)n2)ccc1OC	100%	100%	100%		Reduction of live worms [9]: 100%
CCNCc1cc(Nc2cc(C(F)(F)F)nc(/N=C(\N)Nc3ccccc3)n2)ccc1OC		33%	96%		
CCN(CC)Cc1cc(Nc2nc(/N=C(\N)Nc3ccc(Cl)c(Cl)c3)nc3c2CCCC3)ccc1O			0%		
CCN(CC)Cc1cc(Nc2cc(C(F)(F)F)nc(/N=C(\N)Nc3ccc(Oc4ccccc4)cc3)n2)ccc1O			3%	9%	
CCNCc1cc(Nc2cc(C(F)(F)F)nc(/N=C(\N)Nc3ccc(Cl)c(Cl)c3)n2)ccc1O	97%	100%	100%		Reduction of live worms [8]: 97%; Reduction of live worms [9]: 100%
CCN(CC)Cc1cc(Nc2cc(C(F)(F)F)nc(/N=C(\N)Nc3ccc(Cl)cc3)n2)ccc1O	100%				Reduction of live worms [8]: 100%; Reduction of live worms [6]: 100%; Reduction of live worms [7]: 100%
CN1CCN(Cc2cc(Nc3cc(C(F)(F)F)nc(/N=C(\N)Nc4ccc(C(=O)c5ccccc5)cc4)n3)ccc2O)CC1			8%		
N/C(=N\c1ccc(Cl)cc1)Nc1nc(Nc2ccc(O)c(CN3CCCC3)c2)cc(C(F)(F)F)n1					Reduction of live worms [6]: 87%; Reduction of live worms [7]: 100%
CN(C)Cc1cc(Nc2cc(C(F)(F)F)nc(/N=C(\N)Nc3ccc(Oc4ccccc4)cc3)n2)ccc1O			12%		
N/C(=N\c1ccc(Cl)c(Cl)c1)Nc1nc(Nc2ccc(O)c(CNCC3CCCCC3)c2)cc(C(F)(F)F)n1			4%		
CCN(CC)Cc1cc(Nc2cc(C(F)(F)F)nc(/N=C(\N)Nc3ccccc3)n2)ccc1O					Reduction of live worms [6]: 47%; Reduction of live worms [7]: 100%
CCNCc1cc(Nc2cc(C(F)(F)F)nc(/N=C(\N)Nc3ccc(C(F)(F)F)cc3)n2)ccc1OC	30%	100%	100%	100%	
CCNCc1cc(Nc2cc(-c3ccccc3)nc(/N=C(\N)Nc3ccc(Cl)c(Cl)c3)n2)ccc1OC			0%		
CCOc1ccc(Nc2cc(-c3ccccc3)nc(/N=C(\N)Nc3ccc(Cl)c(Cl)c3)n2)cc1CN(CC)CC	15%	78%			Animals dead [3]: > 2

Compound	Reduction of live worms [1]	Reduction of live worms [2]	Reduction of live worms [4]	Reduction of live worms [5]	other results
CCN(CC)Cc1cc(Nc2cc(C(F)(F)F)nc(/N=C(\N)Nc3ccc(C(=O)c4ccccc4)cc3)n2)ccc1O			6%	6%	
CCNCc1cc(Nc2cc(C(F)(F)F)nc(/N=C(\N)Nc3ccc(C(=O)c4ccccc4)cc3)n2)ccc1OC			0%		
CCN(CC)Cc1cc(Nc2ccnc3cc(Cl)ccc23)ccc1O.Cl		71%	100%	72%	Reduction of live worms [9]: 61%
COc1ccc(Nc2cc(C(F)(F)F)nc(/N=C(\N)Nc3ccccc3)n2)cc1CN1CCN(C)CC1	5%	95%		100%	
CCN(CC)Cc1cc(Nc2cc(C(F)(F)F)nc(/N=C(\N)Nc3ccc(C(F)(F)F)cc3)n2)ccc1OCc1ccccc1	0%	100%	100%	100%	
CCN(CC)Cc1cc(Nc2cc(C(F)(F)F)nc(/N=C(\N)Nc3ccc(OC)cc3)n2)ccc1O	2%	100%	95%	95%	
CCNCc1cc(Nc2cc(C(F)(F)F)nc(/N=C(\N)Nc3ccc(Oc4ccccc4)cc3)n2)ccc1OC			0%		
N/C(=N\c1ccc(Cl)c(Cl)c1)Nc1nc(Nc2ccc(O)c(CN3CCCC3)c2)cc(C(F)(F)F)n1	59%	100%		100%	
COc1ccc(Nc2cc(C(F)(F)F)nc(/N=C(\N)Nc3ccc(Cl)cc3)n2)cc1CN1CCCC1	99%				Reduction of live worms [8]: 100%; Reduction of live worms [6]: 100%; Reduction of live worms [7]: 100%
CCN(C)Cc1cc(Nc2cc(C(F)(F)F)nc(/N=C(\N)Nc3ccc(Cl)c(Cl)c3)n2)ccc1O	97%	100%	100%		Reduction of live worms [8]: 100%; Reduction of live worms [9]: 100%
CCN(CC)Cc1cc(Nc2cc(C(F)(F)F)nc(/N=C(\N)Nc3ccc(Oc4ccccc4)cc3)n2)ccc1OC		27%	0%		Animals dead [3]: > 2
CCN(CC)Cc1cc(Nc2cc(C(F)(F)F)nc(/N=C(\N)Nc3ccc(Cl)cc3)n2)cc(-c2ccccc2)c1O			35%	88%	
CCNCc1cc(Nc2nc(/N=C(\N)Nc3ccc(Cl)c(Cl)c3)nc3c2CCCC3)ccc1OC					Reduction of live worms [9]: 69%; Animals dead [3]: > 2
CCN(CC)Cc1cc(Nc2cc(C(F)(F)F)nc(/N=C(\N)Nc3ccc(C(F)(F)F)cc3)n2)ccc1OC	73%	100%	100%	100%	
CCN(CC)Cc1cc(Nc2cc(-c3ccccc3)nc(/N=C(\N)Nc3ccc(Cl)c(Cl)c3)n2)ccc1O			53%	47%	
CCN(CC)Cc1cccc(Nc2cc(C(F)(F)F)nc(/N=C(\N)Nc3ccc(Cl)c(Cl)c3)n2)c1	83%	100%		100%	
CCOc1ccc(Nc2cc(C(F)(F)F)nc(/N=C(\N)Nc3ccc(Cl)c(Cl)c3)n2)cc1CN(CC)CC	21%	100%		100%	
CCN(CC)Cc1cc(Nc2cc(C(F)(F)F)nc(/N=C(\N)Nc3ccc(Oc4ccccc4)cc3)n2)ccc1OCc1ccccc1			0%	22%	
CCOC(=O)N1CCN(Cc2cc(Nc3cc(C(F)(F)F)nc(/N=C(\N)Nc4ccc(Cl)c(Cl)c4)n3)ccc2O)CC1			31%		
CCN(CC)Cc1cc(Nc2cc(C(F)(F)F)nc(/N=C(\N)Nc3ccc(Cl)c(Cl)c3)n2)ccc1OCc1ccccc1	52%	100%		100%	
CCN(CC)Cc1cc(Nc2cc(C(F)(F)F)nc(/N=C(\N)Nc3ccc(C(F)(F)F)cc3)n2)ccc1O	98%	100%	100%	100%	Reduction of live worms [8]: 22%
CCN(CC)Cc1cc(Nc2cc(C(F)(F)F)nc(/N=C(\N)Nc3ccccc3)n2)ccc1OC					Reduction of live worms [6]: 38%; Reduction of live worms [7]: 100%
CN(C)Cc1cc(Nc2cc(C(F)(F)F)nc(/N=C(\N)Nc3ccc(C(F)(F)F)cc3)n2)ccc1O	54%	100%			Animals dead [3]: > 2
CN1CCN(Cc2cc(Nc3cc(C(F)(F)F)nc(/N=C(\N)Nc4ccc(Cl)cc4)n3)ccc2O)CC1					Reduction of live worms [6]: 38%; Reduction of live worms [7]: 98%
